Data reported in publication PMC9073569 (JAMA Network Open, 2022).
Where two headings read alike, the source gives them in different places.

Tests used:
[1] = tested on: moderate to severe pruritus in patients receiving hemodialysis; assay: 24-hour Worst Itching Intensity Numerical Rating Scale; type: in vivo, Japanese patients; details: week 8; for proportion of 4-point improvement in the NRS score: placebo 36%; for proportion of 3-point improvement in the NRS score: placebo 50%
How it was run: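 Adults aged 20 or older with ESKD on hemodialysis 3 times weekly for at least 12 weeks, with weekly mean NRS above 4, were randomized double-blind. Test compound or placebo was given IV after each dialysis session for 8 weeks. Worst itch over the prior 24 h (0–10) was logged daily in an e-diary and averaged weekly. Proportions improving ≥3 or ≥4 points at week 8 were compared with placebo by Fisher exact test.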

[2] = tested on: pruritus in patients receiving hemodialysis; details: 0.5, 1.0, and 1.5 μg/kg; previous phase 2 trial in the US; cited from earlier work
[3] = Plasma concentrations of difelikefalin; type: in vivo, Japanese patients; details: weeks 1, 4, and 7; LC-MS/MS
How it was run: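 Test compound was given IV at 0.25, 0.5 or 1.0 μg/kg after each hemodialysis session, 3 times weekly, with volume set by dry weight. Plasma was sampled before the first dialysis (weeks 1, 2, 4, 7, 8), 5 min post-dose (weeks 1, 4, 7), before the second dialysis (weeks 1, 4, 7) and 1 h post-dose (week 7). Assay was LC-MS/MS; summaries included geometric means and geometric CV.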

[4] = tested on: patients with pruritus receiving hemodialysis; type: in vivo, Japanese patients; details: for Constipation / Death / Malaise / Other serious adverse drug reactions / Pyrexia: placebo 0; for Adverse events leading to Discontinuation / Nausea: placebo 1 (2); for Adverse events leading to Interruption / Arthralgia / Blood pressure decreased / Other serious adverse events: placebo 2 (3); for Dizziness / Procedural hypotension / Somnolence / Vomiting: placebo 3 (5); for Adverse drug reactions / Nasopharyngitis: placebo 7 (11); for Adverse events: placebo 42 (67); for drug-related serious AEs (kind of event): patients recovered after discontinuing or suspending use of the study drug
[5] = cited from earlier work
[6] = 0.25 μg/kg iv 3 times a week, 8 weeks, n = 61
[7] = 0.5 μg/kg iv 3 times a week, 8 weeks, n = 61
[8] = 1.0 μg/kg iv 3 times a week, 8 weeks, n = 62

## difelikefalin
[1]; 0.25 μg/kg iv 3 times a week, n = 20 of 59
  proportion of 4-point improvement in the NRS score: 34%
[1]; 0.25 μg/kg iv 3 times a week, n = 31 of 59
  proportion of 3-point improvement in the NRS score: 53%
[1]; 0.5 μg/kg iv 3 times a week, n = 27 of 53
  proportion of 4-point improvement in the NRS score: 51%
[1]; 0.5 μg/kg iv 3 times a week, n = 32 of 53
  proportion of 3-point improvement in the NRS score: 60%
[1]; 1.0 μg/kg iv 3 times a week, n = 23 of 53
  proportion of 4-point improvement in the NRS score: 43%
[1]; 1.0 μg/kg iv 3 times a week, n = 30 of 53
  proportion of 3-point improvement in the NRS score: 57%
[2]
  dose response in relation to efficacy: no clear dose response
[3]
  plasma difelikefalin concentrations in relation to body weight classification: No significant differences
[4]; [6]
  Constipation: 5 (8) No. (%)
  Death: 0 No. (%)
  Malaise: 2 (3) No. (%)
  Other serious adverse drug reactions: 0 No. (%)
  Pyrexia: 2 (3) No. (%)
  Adverse events leading to Discontinuation: 0 No. (%)
  Nausea: 0 No. (%)
  Adverse events leading to Interruption: 0 No. (%)
  Arthralgia: 3 (5) No. (%)
  Blood pressure decreased: 0 No. (%)
  Other serious adverse events: 3 (5) No. (%)
  Dizziness: 3 (5) No. (%)
  Procedural hypotension: 4 (7) No. (%)
  Somnolence: 2 (3) No. (%)
  Vomiting: 1 (2) No. (%)
  Adverse drug reactions: 9 (15) No. (%)
  Nasopharyngitis: 8 (13) No. (%)
  Adverse events: 44 (72) No. (%)
[4]; 0.5 μg/kg group
  drug-related serious AEs (kind of event): Altered state of consciousness
[4]; [7]
  Constipation: 3 (5) No. (%)
  Death: 0 No. (%)
  Malaise: 2 (3) No. (%)
  Other serious adverse drug reactions: 1 (2) No. (%)
  Pyrexia: 4 (7) No. (%)
  Adverse events leading to Discontinuation: 4 (7) No. (%)
  Nausea: 1 (2) No. (%)
  Adverse events leading to Interruption: 5 (8) No. (%)
  Arthralgia: 5 (8) No. (%)
  Blood pressure decreased: 4 (7) No. (%)
  Other serious adverse events: 8 (13) No. (%)
  Dizziness: 3 (5) No. (%)
  Procedural hypotension: 3 (5) No. (%)
  Somnolence: 3 (5) No. (%)
  Vomiting: 1 (2) No. (%)
  Adverse drug reactions: 9 (15) No. (%)
  Nasopharyngitis: 6 (10) No. (%)
  Adverse events: 47 (77) No. (%)
[4]; 1.0 μg/kg group
  drug-related serious AEs (kind of event): obstruction in the small intestine
[4]; [8]
  Constipation: 7 (11) No. (%)
  Death: 0 No. (%)
  Malaise: 4 (6) No. (%)
  Other serious adverse drug reactions: 1 (2) No. (%)
  Pyrexia: 0 No. (%)
  Adverse events leading to Discontinuation: 5 (8) No. (%)
  Nausea: 4 (6) No. (%)
  Adverse events leading to Interruption: 5 (8) No. (%)
  Arthralgia: 2 (3) No. (%)
  Blood pressure decreased: 3 (5) No. (%)
  Other serious adverse events: 5 (8) No. (%)
  Dizziness: 5 (8) No. (%)
  Procedural hypotension: 2 (3) No. (%)
  Somnolence: 6 (10) No. (%)
  Vomiting: 4 (6) No. (%)
  Adverse drug reactions: 17 (27) No. (%)
  Nasopharyngitis: 3 (5) No. (%)
[4]; 1.0 μg/kg iv 3 times a week, 8 weeks, n = 62, P = .02
  Adverse events: 53 (85) No. (%)
[4]; 0.25, 0.5 and 1.0 μg/kg iv 3 times a week, 8 weeks
  changes in clinical laboratory tests, vital signs, and 12-lead electrocardiogram: No notable changes
[5]
  transfer to the CNS: limited
